The text below walks through data of ChEMBL document CHEMBL1157537 (J Med Chem, 2008).

Assay [1] concerns the target T1, Mineralocorticoid receptor (Homo sapiens, UniProt P08235).
T1 sequence (P08235 whole entry): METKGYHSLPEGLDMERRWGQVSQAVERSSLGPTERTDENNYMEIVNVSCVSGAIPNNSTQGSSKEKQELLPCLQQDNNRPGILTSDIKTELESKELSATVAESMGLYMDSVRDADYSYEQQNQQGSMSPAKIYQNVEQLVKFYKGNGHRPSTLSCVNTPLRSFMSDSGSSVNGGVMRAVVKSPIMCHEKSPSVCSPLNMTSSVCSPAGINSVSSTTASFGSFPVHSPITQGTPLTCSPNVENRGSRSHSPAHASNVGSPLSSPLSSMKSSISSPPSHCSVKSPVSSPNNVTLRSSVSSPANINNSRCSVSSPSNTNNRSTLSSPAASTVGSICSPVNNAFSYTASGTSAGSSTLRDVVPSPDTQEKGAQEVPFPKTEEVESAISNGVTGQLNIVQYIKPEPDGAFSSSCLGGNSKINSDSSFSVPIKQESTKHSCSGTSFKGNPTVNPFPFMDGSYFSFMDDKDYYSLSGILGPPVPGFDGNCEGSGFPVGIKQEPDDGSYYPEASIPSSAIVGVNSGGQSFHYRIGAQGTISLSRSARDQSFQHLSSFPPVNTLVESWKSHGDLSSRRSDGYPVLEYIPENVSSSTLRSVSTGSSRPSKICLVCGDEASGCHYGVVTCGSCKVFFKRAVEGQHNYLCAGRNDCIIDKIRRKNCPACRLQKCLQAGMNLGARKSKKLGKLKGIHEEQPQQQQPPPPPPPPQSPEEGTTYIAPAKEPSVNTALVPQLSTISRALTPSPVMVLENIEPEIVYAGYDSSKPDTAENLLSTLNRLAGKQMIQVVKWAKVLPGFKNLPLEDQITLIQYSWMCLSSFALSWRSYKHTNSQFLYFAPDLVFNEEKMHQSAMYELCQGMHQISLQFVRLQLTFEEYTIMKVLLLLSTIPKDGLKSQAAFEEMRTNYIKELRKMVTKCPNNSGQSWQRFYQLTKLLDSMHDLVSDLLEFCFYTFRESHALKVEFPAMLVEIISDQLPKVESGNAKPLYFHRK
The assay can be described thus: Antagonist activity at human mineralocorticoid receptor. The assay is classed as functional.

For assay [2], the target named is T2, Androgen receptor (Homo sapiens, UniProt P10275).
T2 sequence (P10275 whole entry): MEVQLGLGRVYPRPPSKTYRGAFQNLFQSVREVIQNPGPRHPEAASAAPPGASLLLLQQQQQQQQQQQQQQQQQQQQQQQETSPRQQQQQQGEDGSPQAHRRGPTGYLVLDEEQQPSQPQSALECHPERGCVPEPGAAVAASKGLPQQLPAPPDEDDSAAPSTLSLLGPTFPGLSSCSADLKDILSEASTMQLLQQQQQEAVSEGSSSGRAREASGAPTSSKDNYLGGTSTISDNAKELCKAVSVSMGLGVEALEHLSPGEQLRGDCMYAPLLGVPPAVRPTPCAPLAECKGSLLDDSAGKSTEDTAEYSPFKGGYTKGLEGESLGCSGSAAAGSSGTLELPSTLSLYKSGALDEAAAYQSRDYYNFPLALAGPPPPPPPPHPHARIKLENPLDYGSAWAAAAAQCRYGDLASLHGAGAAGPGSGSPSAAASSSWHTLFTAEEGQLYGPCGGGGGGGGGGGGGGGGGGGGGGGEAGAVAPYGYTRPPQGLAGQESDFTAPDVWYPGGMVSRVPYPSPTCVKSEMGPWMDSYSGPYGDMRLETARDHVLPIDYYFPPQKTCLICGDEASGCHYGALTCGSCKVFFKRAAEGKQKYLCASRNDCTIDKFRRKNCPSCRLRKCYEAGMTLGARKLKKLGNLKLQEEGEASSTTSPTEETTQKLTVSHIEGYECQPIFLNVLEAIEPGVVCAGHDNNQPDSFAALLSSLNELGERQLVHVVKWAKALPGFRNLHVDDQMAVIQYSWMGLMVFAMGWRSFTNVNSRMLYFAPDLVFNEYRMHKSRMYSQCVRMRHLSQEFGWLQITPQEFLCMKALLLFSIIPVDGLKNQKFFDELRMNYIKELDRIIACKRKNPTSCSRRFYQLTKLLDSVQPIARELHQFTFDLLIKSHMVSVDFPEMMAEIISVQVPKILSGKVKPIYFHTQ
Kind of assay: Agonist activity at human androgen receptor. It is filed as functional.

Assay [3] addresses T3, Glucocorticoid receptor (Homo sapiens, UniProt P04150).
T3 sequence (P04150 whole entry): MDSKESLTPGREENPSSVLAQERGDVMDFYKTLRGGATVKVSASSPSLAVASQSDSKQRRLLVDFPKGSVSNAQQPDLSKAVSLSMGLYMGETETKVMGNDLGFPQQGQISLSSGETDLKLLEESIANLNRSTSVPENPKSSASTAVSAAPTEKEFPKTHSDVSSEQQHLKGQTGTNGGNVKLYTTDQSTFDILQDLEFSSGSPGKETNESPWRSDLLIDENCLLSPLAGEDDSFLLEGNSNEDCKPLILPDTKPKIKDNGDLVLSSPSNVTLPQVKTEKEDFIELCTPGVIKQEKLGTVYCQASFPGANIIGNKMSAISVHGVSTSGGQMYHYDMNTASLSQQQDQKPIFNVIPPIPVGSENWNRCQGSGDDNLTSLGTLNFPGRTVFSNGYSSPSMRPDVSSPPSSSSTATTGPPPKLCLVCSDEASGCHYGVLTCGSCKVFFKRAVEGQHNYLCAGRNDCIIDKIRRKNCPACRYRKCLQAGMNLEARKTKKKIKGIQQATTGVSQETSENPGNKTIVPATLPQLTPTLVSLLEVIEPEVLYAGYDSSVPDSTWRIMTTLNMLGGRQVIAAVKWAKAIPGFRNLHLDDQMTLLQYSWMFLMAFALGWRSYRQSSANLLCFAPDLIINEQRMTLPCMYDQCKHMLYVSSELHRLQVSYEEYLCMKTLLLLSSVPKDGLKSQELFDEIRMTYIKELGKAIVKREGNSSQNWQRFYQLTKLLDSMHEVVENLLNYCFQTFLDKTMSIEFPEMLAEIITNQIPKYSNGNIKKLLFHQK
The assay can be described thus: Antagonist activity at human glucocorticoid receptor. It is filed as functional.

For assay [4], the target named is T4, Progesterone receptor (Homo sapiens, UniProt P06401).
T4 sequence (P06401 whole entry): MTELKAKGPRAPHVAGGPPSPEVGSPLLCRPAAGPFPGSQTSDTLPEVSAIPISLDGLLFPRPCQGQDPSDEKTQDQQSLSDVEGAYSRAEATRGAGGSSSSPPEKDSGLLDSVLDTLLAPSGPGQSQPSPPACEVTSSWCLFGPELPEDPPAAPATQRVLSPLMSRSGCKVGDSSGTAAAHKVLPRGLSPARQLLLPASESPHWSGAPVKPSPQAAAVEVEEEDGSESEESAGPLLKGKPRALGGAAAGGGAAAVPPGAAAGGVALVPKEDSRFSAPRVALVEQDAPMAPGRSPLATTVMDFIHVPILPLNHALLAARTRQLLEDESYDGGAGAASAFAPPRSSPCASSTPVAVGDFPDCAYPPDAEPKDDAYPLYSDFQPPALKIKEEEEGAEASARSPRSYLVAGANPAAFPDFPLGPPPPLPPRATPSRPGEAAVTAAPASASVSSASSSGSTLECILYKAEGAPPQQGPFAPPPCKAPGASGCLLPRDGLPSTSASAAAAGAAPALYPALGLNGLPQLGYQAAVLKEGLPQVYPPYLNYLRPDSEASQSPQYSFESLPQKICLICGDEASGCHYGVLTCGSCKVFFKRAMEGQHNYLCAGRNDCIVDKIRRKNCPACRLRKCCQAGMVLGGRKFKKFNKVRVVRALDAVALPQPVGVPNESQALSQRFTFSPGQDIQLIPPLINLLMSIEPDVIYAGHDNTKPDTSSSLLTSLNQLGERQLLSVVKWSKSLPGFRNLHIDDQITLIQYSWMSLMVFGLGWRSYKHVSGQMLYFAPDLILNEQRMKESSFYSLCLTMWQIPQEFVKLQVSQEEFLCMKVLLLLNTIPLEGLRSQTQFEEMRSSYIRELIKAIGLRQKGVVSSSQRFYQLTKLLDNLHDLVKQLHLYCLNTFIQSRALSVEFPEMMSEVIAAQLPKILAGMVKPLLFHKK
The assay can be described thus: Agonist activity at human progesterone receptor in human T47D cells assessed as alkaline phosphatase activity. The assay is classed as functional, cell-based.

Assay [5] has as its target T5, Progesterone receptor (Homo sapiens) (UniProt P06401).
T5 sequence (whole entry): T4 sequence (P06401 whole entry)
Kind of assay: Agonist activity at human progesterone receptor in human T47D cells assessed as alkaline phosphatase activity relative to progesterone. The assay is classed as functional, cell-based.

The target in assay [6] is T4, Progesterone receptor. The assay can be described thus: Agonist activity at human progesterone receptor. It is filed as functional.
Assay [7] has as its target T5, Progesterone receptor (Homo sapiens). The assay can be described thus: Agonist activity at human progesterone receptor relative to progesterone. It is filed as functional.
Assay [8] concerns the target T4, Progesterone receptor. Kind of assay: Binding affinity at human progesterone receptor.
For assay [9], the species on record is Rattus norvegicus. Kind of assay: Progestational activity in estrone-treated ovariectomized rat assessed as inhibition of medroxyprogesterone acetate-induced effect on uterine epithelial cell height. The assay is classed as functional, organism-based. In outline: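 Antagonist mode of the estrone-treated ovariectomized rat multi-endpoint model: compound was combined with MPA plus estrone, with vehicle and estrone-only groups. Endpoints were uterine epithelial cell height, vaginal epithelial thickness and mammary alveolar bud proliferation.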

The species entered for assay [10] is Rattus norvegicus. Kind of assay: Progestational activity in estrone-treated ovariectomized rat assessed as effect on vaginal epithelial thickness. It is filed as functional, organism-based. In outline: (§1)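 Ovariectomized rats were treated with estrone, alone or combined with test progestin, and compared with vehicle and estrone-only groups. Endpoints were uterine epithelial cell height, vaginal epithelial thickness and mammary alveolar bud proliferation.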

The species entered for assay [11] is Rattus norvegicus. The assay can be described thus: Progestational activity in estrone-treated ovariectomized rat assessed as reduction of breast alveolar bud proliferation. It is filed as functional, organism-based. The gist of the method:
as §1

The species named for assay [12] is Rattus norvegicus. Kind of assay: Progestational activity in estrone-treated ovariectomized rat assessed as effect on uterine epithelial cell height. It is filed as functional, organism-based. The gist of the method:
as §1

Calls of active or inactive are those of the source. No cut-off for these calls is given here.

What is called IC50 is the concentration that gives 50% inhibition. Higher therefore signals weaker potency in that assay. As usually defined, the EC50 is the concentration needed to bring the measured effect to its halfway point. Take `CC1=C[C@@H]([C@@H]2Oc3c(F)cc(F)cc3-c3ccc4c(c32)C(C)=CC(C)(C)N4)CCC1` (stereo in doubt; (-)-5c): the figures for the IC50 in [1] and in [3] were 1350 nM and 34 nM, respectively. Moreover, the EC50 in assay [2] amounted to 1800 nM.
Consider `CC1=CC(C)(C)Nc2ccc3c(c21)[C@H]([C@H]1CCCC(C)=C1C)Oc1c(F)cc(F)cc1-3` (racemic), for which the EC50 in [4] is 96 nM; in assay [6], 10.7 nM. The values for the Efficacy in assay [5] and in assay [7] were 66% and 97%, respectively.
For the molecule `CC1=C[C@H]([C@@H]2Oc3c(F)cc(F)cc3-c3ccc4c(c32)C(C)=CC(C)(C)N4)CCC1` (racemic), the Efficacy was determined as 63% in assay [5] and 100% in assay [7].
`CC1=C[C@@H]([C@@H]2Oc3c(F)cc(F)cc3-c3ccc4c(c32)C(C)=CC(C)(C)N4)CCC1` (racemic) displayed an Efficacy in [7] of 162%.
What is called Ki is a dissociation constant, usually derived from enzyme kinetics or from competition with a known ligand. A higher Ki goes with a looser hold on the target. As for `CC1=CC(C)(C)Nc2ccc3c(c21)[C@H]([C@@H]1C=CCCC1)Oc1c(F)cc(F)cc1-3` (racemic), the results for the EC50 in assay [4] and in [6] were 27 nM and 3.4 nM, respectively. In addition, the results for the Efficacy in assay [5] and in assay [7] were 66% and 171%, respectively. Further, the affinity in [8] corresponds to a Ki of 4.8 nM.
For the molecule `C[C@@H]1C[C@@H]2C(=C3CCC(=O)C=C31)[C@@H](c1ccc(N(C)C)cc1)C[C@@]1(C)[C@H]2CC[C@@]12CCCO2`, the result in [9] was Active.
Take `CC1=CC(C)(C)Nc2ccc3c(c21)[C@H]([C@H]1CCC[C@@]2(C)O[C@@H]12)Oc1c(F)cc(F)cc1-3`: the concentration giving a half-maximal response (EC50) in [4] amounted to 2.8 nM; in [6], 0.4 nM. Further, the Efficacy in assay [5] is 59%; in assay [7], 177%. In addition, the Ki in assay [8] was determined as 1.2 nM.
As for `CC1=C[C@@H]([C@@H]2Oc3c(F)cc(F)cc3-c3ccc4c(c32)C(C)=CC(C)(C)N4)CCC1` (stereo in doubt; (+)-5d), the Efficacy in [7] was 11%.
As to `CC(=O)O[C@]1(C(C)=O)CC[C@H]2[C@@H]3C[C@H](C)C4=CC(=O)CC[C@]4(C)[C@H]3CC[C@@]21C`, the outcome in assay [10], in assay [11] and in assay [12] was Active. Further, the Efficacy in assay [5] and in assay [7] was 98% each time.
